Measurements published in ChEMBL document CHEMBL3085763, “The sulfamide moiety affords higher inhibitory activity and oral bioavailability to a series of coumarin dual selective RAF/MEK inhibitors” (Bioorg Med Chem Lett, 2013).

Key:
[1] = AUC (0 to t) in […] mouse at 200 mg/kg, po after 24 hrs by LC/MS/MS analysis; type: ADME, organism-based; parameters: time < 24 hr, dose 200 mg/kg, route oral; settings: plasma
[2] = Oral bioavailability in cynomolgus monkey at 5 mg/kg; type: ADME, organism-based, Macaca fascicularis; settings: in vivo
In short: (§1)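 Single intravenous and oral doses given as the sodium salt in 5% DMSO/5% Cremophor EL/15% PEG400/15% HPCD/60% water. The iv/po doses were 10/20 mg/kg in mouse, 5.0/10 mg/kg in rat and 2.5/5.0 mg/kg in monkey. Oral AUCinf, iv t1/2 and clearance were also reported.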

[3] = Oral bioavailability in […] mouse at 100 mg/kg after 24 hrs by LC/MS/MS analysis; type: ADME, organism-based; settings: in vivo
In short: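 Mouse 24-h exposure study with oral dosing at 100 mg/kg of the free form (not sodium salt). Formulated as a solution of 5% DMSO, 5% Cremophor EL, 15% PEG400, 15% HPCD and 60% water.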

[4] = AUC (0 to t) in […] mouse at 100 mg/kg, po after 24 hrs by LC/MS/MS analysis; type: ADME, organism-based; parameters: time < 24 hr, dose 100 mg/kg, route oral; settings: plasma
[5] = AUC (0 to t) in […] mouse at 50 mg/kg, po after 24 hrs by LC/MS/MS analysis; type: ADME, organism-based; parameters: time < 24 hr, dose 50 mg/kg, route oral; settings: plasma
Mus musculus = experiment: AUC (0 to t) in […] mouse assessed as dimethylcarbamic acid 6-chloro-4-methyl-2-oxo-3-[3-(sulfamoylamino)benzyl]-2H-chromen-7-yl ester level at 200 mg/kg, po after 24 hrs by LC/MS/MS analysis; type: ADME, organism-based, Plasma; parameters: time < 24 hr, dose 200 mg/kg, route oral; settings: in vivo
[6] = Oral bioavailability in Crlj:CD rat at 10 mg/kg; type: ADME, organism-based; settings: in vivo; in short: as §1
[7] = Oral bioavailability in BALB-nu/nu mouse at 20 mg/kg; type: ADME, organism-based; settings: in vivo; in short: as §1
[8] = AUC (infinity) in cynomolgus monkey at 5 mg/kg, po; type: ADME, organism-based, Macaca fascicularis; parameters: time infinity, dose 5 mg/kg, route oral; settings: plasma
In short: (§2)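 The sodium salt was dosed iv and po: mouse 10/20 mg/kg, rat 5.0/10 mg/kg, monkey 2.5/5.0 mg/kg. Vehicle was 5% DMSO/5% Cremophor EL/15% PEG400/15% HPCD/60% water. AUCinf was taken after po dosing; t1/2 was taken after iv dosing.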

[9] = AUC (infinity) in Crlj:CD rat at 10 mg/kg, po; type: ADME, organism-based; parameters: time infinity, dose 10 mg/kg, route oral; settings: plasma; in short: as §2
[10] = AUC (infinity) in BALB-nu/nu mouse at 20 mg/kg, po; type: ADME, organism-based; parameters: time infinity, dose 20 mg/kg, route oral; settings: plasma; in short: as §2

SMILES | AUC(0-t) at 24 h [1] [µM·h] | AUC(0-t) at 24 h [4] [µM·h] | other results
Cc1c(Cc2cccc(N)c2)c(=O)oc2cc(OC(=O)N(C)C)c(Cl)cc12 | 29 |  | 
Cc1c(Cc2cccc(NS(N)(=O)=O)c2)c(=O)oc2cc(OC(=O)N(C)C)c(Cl)cc12 | 70 |  | 
CNS(=O)(=O)Nc1cccc(Cc2c(C)c3cc(Cl)c(OC(=O)N(C)C)cc3oc2=O)c1 |  | 17 | bioavailability [2]: < 5%; bioavailability [3]: 10%
Cc1c(Cc2cccc(NS(=O)(=O)N(C)C)c2)c(=O)oc2cc(OC(=O)N(C)C)c(Cl)cc12 |  |  | AUC(0-t) at 24 h [5]: 3 µM·h
Cc1c(Cc2cccc(NS(C)(=O)=O)c2)c(=O)oc2cc(OC(=O)N(C)C)c(Cl)cc12 |  | 41 | 
CCS(=O)(=O)Nc1cccc(Cc2c(C)c3cc(Cl)c(OC(=O)N(C)C)cc3oc2=O)c1 |  | 30 | 
CONS(=O)(=O)Nc1cccc(Cc2c(C)c3cc(Cl)c(OC(=O)N(C)C)cc3oc2=O)c1 |  | 62 | 
Cc1c(Cc2cccc(NS(=O)(=O)NCC(F)(F)F)c2)c(=O)oc2cc(OC(=O)N(C)C)c(Cl)cc12 |  | 26 | 
Cc1c(Cc2cccc(NS(=O)(=O)NCCC#N)c2)c(=O)oc2cc(OC(=O)N(C)C)c(Cl)cc12 | 25 |  | 
Cc1c(Cc2cccc(NS(=O)(=O)NCCO)c2)c(=O)oc2cc(OC(=O)N(C)C)c(Cl)cc12 | 14 |  | 
COCCNS(=O)(=O)Nc1cccc(Cc2c(C)c3cc(Cl)c(OC(=O)N(C)C)cc3oc2=O)c1 | 9 |  | AUCt (Mus musculus): 14 µM·h
CNS(=O)(=O)[N-]c1cccc(Cc2c(C)c3cc(Cl)c(OC(=O)N(C)C)cc3oc2=O)c1.[Na+] |  | 51 | bioavailability [3]: 31%
Cc1c(Cc2cccc(NS(N)(=O)=O)c2F)c(=O)oc2cc(OC(=O)N(C)C)c(F)cc12 |  |  | bioavailability [2]: 30%; bioavailability [6]: 62%; bioavailability [7]: 51%; AUC(0-inf) [8]: 2.2 µM·h; AUC(0-inf) [9]: 6 µM·h; AUC(0-inf) [10]: 26 µM·h
